Measurements reported in ChEMBL document CHEMBL4619776, “Probing the Plasticity in the Active Site of Protein N-terminal Methyltransferase 1 Using Bisubstrate Analogues” (J Med Chem, 2020).
The source made the active and inactive calls. The calls are words filed in the database; no cut-off is given here. Numbered stars: 1 amine (or outer) side, 2 acyl side, 3 side chain; on linkers, the order of the positions; unused ones are H or OH. Square brackets hold non-standard residues; d marks the D form. Peptide text beside a SMILES is read from it. X1 = Nc1ncnc2c1ncn2[C@@H]1O[C@H](CSCCCN(CC(=O)[*:2])[*:1])[C@@H](O)[C@H]1O; Nlys = NCCCCNCC(=O)O

Key:
[1] = molecular target: T1, N-terminal Xaa-Pro-Lys N-methyltransferase 1 (Homo sapiens, UniProt Q9BV86); test: Inhibition of NTMT1 (unknown origin) pre-incubated for 10 mins before GPKRIA peptide substrate addition by SAHH coupled fluorescence assay
T1 sequence (Q9BV86 whole entry): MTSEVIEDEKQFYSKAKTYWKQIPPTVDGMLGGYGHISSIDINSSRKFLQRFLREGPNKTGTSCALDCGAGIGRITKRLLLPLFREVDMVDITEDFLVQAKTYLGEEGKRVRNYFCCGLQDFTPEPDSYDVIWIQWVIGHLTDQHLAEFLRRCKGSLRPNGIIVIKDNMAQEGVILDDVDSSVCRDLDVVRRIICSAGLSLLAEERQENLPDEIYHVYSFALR
How it was run: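 Inhibitor at 0.15 nM–10 μM, preincubated 10 min. Reaction started with 0.5 μM GPKRIA (Km). Fluorescence read at ex 400/em 465 nm; IC50 derived.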

[2] = molecular target: T1, N-terminal Xaa-Pro-Lys N-methyltransferase 1; test: Time dependent inhibition of NTMT1 (unknown origin) pre-incubated for 30 mins before GPKRIA peptide substrate addition by SAHH coupled fluorescence assay based Morrison's quadratic equation analysis
[3] = molecular target: T1, N-terminal Xaa-Pro-Lys N-methyltransferase 1; test: Binding affinity to NTMT1 (unknown origin) assessed as binding constant Kd2 by ITC assay
How it was run: (§1)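 Purified NTMT1 or NTMT2 at 30–50 μM in the cell; compound at 0.5–1 mM in the same buffer, titrated in as 26 injections of 10 μl spaced 180 s. Data fitted to a one-site or two-site binding model.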

[4] = molecular target: T1, N-terminal Xaa-Pro-Lys N-methyltransferase 1; test: Time dependent inhibition of NTMT1 (unknown origin) pre-incubated for 60 mins before GPKRIA peptide substrate addition by SAHH coupled fluorescence assay based Morrison's quadratic equation analysis
[5] = molecular target: T1, N-terminal Xaa-Pro-Lys N-methyltransferase 1; test: Time dependent inhibition of NTMT1 (unknown origin) pre-incubated for 90 mins before GPKRIA peptide substrate addition by SAHH coupled fluorescence assay based Morrison's quadratic equation analysis
[6] = molecular target: T1, N-terminal Xaa-Pro-Lys N-methyltransferase 1; test: Binding affinity to NTMT1 (unknown origin) assessed as binding constant Kd1 by ITC assay; how it was run: as §1
[7] = molecular target: N-terminal Xaa-Pro-Lys N-methyltransferase 2 (Homo sapiens, UniProt Q5VVY1); test: Binding affinity to […] (unknown origin) by ITC assay; how it was run: as §1
Sequence of N-terminal Xaa-Pro-Lys N-methyltransferase 2 (Q5VVY1 whole entry): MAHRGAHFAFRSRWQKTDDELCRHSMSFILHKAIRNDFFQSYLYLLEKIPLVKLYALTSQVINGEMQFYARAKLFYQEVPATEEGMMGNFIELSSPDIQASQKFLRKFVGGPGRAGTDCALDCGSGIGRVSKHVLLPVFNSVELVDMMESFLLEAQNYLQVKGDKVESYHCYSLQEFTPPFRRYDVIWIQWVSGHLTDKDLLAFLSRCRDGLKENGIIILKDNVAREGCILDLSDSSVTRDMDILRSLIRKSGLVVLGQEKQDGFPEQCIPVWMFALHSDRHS

[8] = molecular target: T1, N-terminal Xaa-Pro-Lys N-methyltransferase 1; test: Time dependent inhibition of NTMT1 (unknown origin) pre-incubated for 120 mins before GPKRIA peptide substrate addition by SAHH coupled fluorescence assay based Morrison's quadratic equation analysis
[9] = molecular target: T1, N-terminal Xaa-Pro-Lys N-methyltransferase 1; test: Time dependent inhibition of NTMT1 (unknown origin) pre-incubated for 10 mins before GPKRIA peptide substrate addition by SAHH coupled fluorescence assay based Morrison's quadratic equation analysis
[10] = molecular target: T2, N-terminal Xaa-Pro-Lys N-methyltransferase 1 (Homo sapiens) (UniProt Q9BV86); test: Substrate activity at NTMT1 (unknown origin) assessed as compound methylation at 10 uM incubated overnight by MALDI-MS methylation assay
T2 sequence (whole entry): T1 sequence (Q9BV86 whole entry)
How it was run: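 Compound (10 µM) incubated overnight at 37 °C with 0.1 µM NTMT1 and 3 µM SAM in 20 mM Tris pH 7.5, 50 mM KCl. Quenched 1:1 with 20 mM NH4H2PO4, 0.4% TFA in 1:1 acetonitrile/water. Methylated compound detected by MALDI-MS with 2,5-dihydroxybenzoic acid matrix.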

[11] = molecular target: T3, Histone-lysine N-methyltransferase EHMT2 (Homo sapiens) (UniProt Q96KQ7); test: Inhibition of G9a (unknown origin) at 100 uM
T3 sequence (whole entry): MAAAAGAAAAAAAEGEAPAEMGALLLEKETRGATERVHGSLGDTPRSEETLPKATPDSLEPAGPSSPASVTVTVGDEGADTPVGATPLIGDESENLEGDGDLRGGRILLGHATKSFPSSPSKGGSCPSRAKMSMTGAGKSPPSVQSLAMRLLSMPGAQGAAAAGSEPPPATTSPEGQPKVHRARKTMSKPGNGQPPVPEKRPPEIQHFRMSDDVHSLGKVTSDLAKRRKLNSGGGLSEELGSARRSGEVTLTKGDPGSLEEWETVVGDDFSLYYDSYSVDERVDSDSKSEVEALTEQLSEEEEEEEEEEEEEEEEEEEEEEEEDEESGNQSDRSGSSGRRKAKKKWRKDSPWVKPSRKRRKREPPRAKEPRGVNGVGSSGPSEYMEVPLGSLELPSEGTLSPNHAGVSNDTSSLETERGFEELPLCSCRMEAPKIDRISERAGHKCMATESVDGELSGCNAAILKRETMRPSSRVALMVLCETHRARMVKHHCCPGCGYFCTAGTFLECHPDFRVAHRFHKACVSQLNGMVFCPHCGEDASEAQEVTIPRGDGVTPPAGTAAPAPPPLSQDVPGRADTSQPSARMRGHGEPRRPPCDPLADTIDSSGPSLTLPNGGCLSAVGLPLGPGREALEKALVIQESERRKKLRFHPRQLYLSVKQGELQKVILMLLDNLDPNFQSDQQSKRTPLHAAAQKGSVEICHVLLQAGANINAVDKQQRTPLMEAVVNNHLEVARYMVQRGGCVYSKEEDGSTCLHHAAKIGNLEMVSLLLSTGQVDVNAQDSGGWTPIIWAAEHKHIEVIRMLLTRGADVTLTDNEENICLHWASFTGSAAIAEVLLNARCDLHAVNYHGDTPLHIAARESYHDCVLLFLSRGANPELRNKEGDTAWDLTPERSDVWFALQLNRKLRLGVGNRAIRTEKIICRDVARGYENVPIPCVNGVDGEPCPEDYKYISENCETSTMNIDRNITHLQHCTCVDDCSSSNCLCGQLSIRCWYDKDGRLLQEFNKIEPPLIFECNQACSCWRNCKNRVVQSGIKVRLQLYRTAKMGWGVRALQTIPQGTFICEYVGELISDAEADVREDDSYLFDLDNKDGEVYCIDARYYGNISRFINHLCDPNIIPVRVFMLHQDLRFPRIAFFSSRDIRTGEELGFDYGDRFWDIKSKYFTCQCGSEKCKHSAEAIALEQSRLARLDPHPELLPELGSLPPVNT

[12] = molecular target: Protein arginine N-methyltransferase 3 (Homo sapiens) (UniProt O60678); test: Inhibition of PRMT3 (unknown origin) at 30 uM pre-incubated for 10 mins before H4-21 peptide addition in presence of SAM relative to control
Sequence of Protein arginine N-methyltransferase 3 (Homo sapiens) (O60678 2-531 limits assumed): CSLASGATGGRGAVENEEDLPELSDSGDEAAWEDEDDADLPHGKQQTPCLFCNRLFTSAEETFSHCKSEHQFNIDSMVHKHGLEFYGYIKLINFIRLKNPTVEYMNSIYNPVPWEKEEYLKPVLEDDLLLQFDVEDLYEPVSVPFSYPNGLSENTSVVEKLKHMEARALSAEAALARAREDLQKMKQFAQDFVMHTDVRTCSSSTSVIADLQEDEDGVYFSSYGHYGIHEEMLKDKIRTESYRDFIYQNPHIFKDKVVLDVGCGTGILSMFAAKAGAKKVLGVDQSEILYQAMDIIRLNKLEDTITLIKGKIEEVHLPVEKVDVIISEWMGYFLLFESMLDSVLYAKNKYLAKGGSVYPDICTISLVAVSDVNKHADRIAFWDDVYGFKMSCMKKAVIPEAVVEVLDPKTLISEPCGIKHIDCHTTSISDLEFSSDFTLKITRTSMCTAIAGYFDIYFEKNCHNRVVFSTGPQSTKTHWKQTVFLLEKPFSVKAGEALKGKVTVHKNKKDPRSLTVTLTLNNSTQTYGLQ

[13] = molecular target: T4, Histone-lysine N-methyltransferase SETD7 (Homo sapiens) (UniProt Q8WTS6); test: Inhibition of SETD7 (unknown origin) at 100 uM
T4 sequence (whole entry): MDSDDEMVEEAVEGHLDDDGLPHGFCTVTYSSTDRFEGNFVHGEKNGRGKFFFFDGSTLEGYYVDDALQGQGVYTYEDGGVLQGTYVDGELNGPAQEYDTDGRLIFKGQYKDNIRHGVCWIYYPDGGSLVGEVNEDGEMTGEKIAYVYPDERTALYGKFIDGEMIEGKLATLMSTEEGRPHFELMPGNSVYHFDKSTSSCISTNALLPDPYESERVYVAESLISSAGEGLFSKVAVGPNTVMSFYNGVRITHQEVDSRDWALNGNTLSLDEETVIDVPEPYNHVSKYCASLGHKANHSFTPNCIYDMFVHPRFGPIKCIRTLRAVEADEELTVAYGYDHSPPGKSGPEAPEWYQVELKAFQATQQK

Trypanosoma brucei = test: Inhibition of Trypanosoma brucei PRMT7 at 30 uM relative to control
[14] = molecular target: T5, Nicotinamide N-methyltransferase (Homo sapiens) (UniProt P40261); test: Inhibition of NNMT (unknown origin) at 100 uM
T5 sequence (whole entry): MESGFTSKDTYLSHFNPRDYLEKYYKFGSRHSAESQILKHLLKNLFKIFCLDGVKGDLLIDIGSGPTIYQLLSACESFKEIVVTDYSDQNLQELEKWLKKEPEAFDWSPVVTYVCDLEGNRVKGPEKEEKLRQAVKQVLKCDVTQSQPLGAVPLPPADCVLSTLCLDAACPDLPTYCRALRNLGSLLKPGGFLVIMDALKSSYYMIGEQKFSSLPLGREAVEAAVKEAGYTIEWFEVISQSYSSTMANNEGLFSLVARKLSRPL

[15] = molecular target: Adenosylhomocysteinase (Homo sapiens) (UniProt P23526); test: Inhibition of SAHH (unknown origin) at 30 uM relative to control
Sequence of Adenosylhomocysteinase (Homo sapiens) (P23526 2-432 limits assumed): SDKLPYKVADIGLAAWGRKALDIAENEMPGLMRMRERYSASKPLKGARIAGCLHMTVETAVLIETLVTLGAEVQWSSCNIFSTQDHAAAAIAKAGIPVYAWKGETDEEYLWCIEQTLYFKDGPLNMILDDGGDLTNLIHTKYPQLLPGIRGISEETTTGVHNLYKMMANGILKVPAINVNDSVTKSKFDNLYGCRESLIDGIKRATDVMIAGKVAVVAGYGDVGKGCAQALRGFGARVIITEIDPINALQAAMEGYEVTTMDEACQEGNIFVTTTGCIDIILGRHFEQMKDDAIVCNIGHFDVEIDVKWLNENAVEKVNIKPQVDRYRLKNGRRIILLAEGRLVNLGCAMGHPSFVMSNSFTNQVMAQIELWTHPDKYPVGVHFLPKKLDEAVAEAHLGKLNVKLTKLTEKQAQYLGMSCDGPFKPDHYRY

[16] = molecular target: Protein arginine N-methyltransferase 1 (Homo sapiens) (UniProt Q99873); test: Inhibition of PRMT1 (unknown origin) at 30 uM relative to control
Sequence of Protein arginine N-methyltransferase 1 (Homo sapiens) (Q99873 whole entry, looked up): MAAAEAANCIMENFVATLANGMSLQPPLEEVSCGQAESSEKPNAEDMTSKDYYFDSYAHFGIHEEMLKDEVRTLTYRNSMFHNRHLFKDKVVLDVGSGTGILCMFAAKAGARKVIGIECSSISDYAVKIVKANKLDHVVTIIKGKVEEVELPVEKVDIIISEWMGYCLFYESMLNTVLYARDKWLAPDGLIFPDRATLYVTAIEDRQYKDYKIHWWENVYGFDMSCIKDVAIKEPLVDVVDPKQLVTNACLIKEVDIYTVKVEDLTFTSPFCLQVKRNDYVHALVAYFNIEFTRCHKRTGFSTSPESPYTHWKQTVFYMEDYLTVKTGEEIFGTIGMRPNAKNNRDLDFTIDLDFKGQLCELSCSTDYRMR

[17] = molecular target: T1, N-terminal Xaa-Pro-Lys N-methyltransferase 1; test: Inhibition of NTMT1 (unknown origin) pre-incubated for 10 mins before GPKRIA peptide substrate addition and measured after 20 mins by MALDI-MS methylation assay

With `N=C(N)NCCC[C@H](NC(=O)[C@H](CCCCN)NC(=O)[C@@H]1CCCN1C(=O)CNCCCCN(CC[C@H](N)C(=O)O)C[C@H]1O[C@@H](n2cnc3c(N)ncnc32)[C@H](O)[C@@H]1O)C(N)=O` the IC50 ([1]; read-out: IC50) was 84 nM.
With `CC[C@H](C)[C@H](NC(=O)[C@H](CCCNC(=N)N)NC(=O)[C@H](CCCCN)NC(=O)[C@@H]1CCCN1C(=O)CNCCN(CC[C@H](N)C(=O)O)C[C@H]1O[C@@H](n2cnc3c(N)ncnc32)[C@H](O)[C@@H]1O)C(=O)N[C@@H](C)C(N)=O` the Ki [2] was 6.8 nM, the Kd [3] was 46.7 nM and the Ki [4] was 8.2 nM. It also gave a Ki [5] of 4.9 nM, a Kd [6] of 980 nM and an IC50 ([1]; read-out: IC50) of 260 nM. The Kd [7] was “Not Active”, the Ki [8] was 5.4 nM and the Ki [9] was 99 nM.
With `CC[C@H](C)[C@H](NC(=O)[C@H](CCCNC(=N)N)NC(=O)[C@H](CCCCN)NC(=O)[C@@H]1CCCN1C(=O)CNCCCSC[C@H]1O[C@@H](n2cnc3c(N)ncnc32)[C@H](O)[C@@H]1O)C(=O)N[C@@H](C)C(N)=O` (H-[X1]PKRIA-NH2) the Activity [10] was “Active”.
For `CC[C@H](C)[C@H](NC(=O)[C@H](CCCNC(=N)N)NC(=O)[C@H](CCCCN)NC(=O)[C@@H]1CCCN1C(=O)CNCCCCN)C(=O)N[C@@H](C)C(N)=O` (H-[Nlys]PKRIA-NH2), the Activity [10] was “Active”.
With `N=C(N)NCCC[C@H](NC(=O)[C@H](CCCCN)NC(=O)[C@@H]1CCCN1C(=O)CNCCCN(CC[C@H](N)C(=O)O)C[C@H]1O[C@@H](n2cnc3c(N)ncnc32)[C@H](O)[C@@H]1O)C(N)=O` the IC50 ([1]; read-out: IC50) was 200 nM.
For `CC[C@H](C)[C@H](NC(=O)[C@H](CCCNC(=N)N)NC(=O)[C@H](CCCCN)NC(=O)[C@@H]1CCCN1C(=O)CNCCCCCN(CC[C@H](N)C(=O)O)C[C@H]1O[C@@H](n2cnc3c(N)ncnc32)[C@H](O)[C@@H]1O)C(=O)N[C@@H](C)C(N)=O`, the Kd [3] was 480 nM, the Kd [6] was 1600 nM and the IC50 [1] was “Not Active”. The Kd [7] was “Not Active”.
With `CC[C@H](C)[C@H](NC(=O)[C@H](CCCNC(=N)N)NC(=O)[C@H](CCCCN)NC(=O)[C@@H]1CCCN1C(=O)CNCCCN(CC[C@H](N)C(=O)O)C[C@H]1O[C@@H](n2cnc3c(N)ncnc32)[C@H](O)[C@@H]1O)C(=O)N[C@@H](C)C(N)=O` the Ki [2] was 2.4 nM, the Kd [3] was 41 nM and the Ki [4] was 0.78 nM. It also gave a Ki [5] of 2.5 nM, a Kd [6] of 2400 nM and an IC50 ([1]; read-out: IC50) of 130 nM. For the same compound, the Kd [7] was “Not Active”, the Ki [8] was 1.3 nM and the Ki [9] was 41 nM.
With `CC[C@H](C)[C@H](NC(=O)[C@H](CCCNC(=N)N)NC(=O)[C@H](CCCCN)NC(=O)[C@@H]1CCCN1C(=O)CNCCCCNCC[C@H](N)C(=O)O)C(=O)N[C@@H](C)C(N)=O` the Activity [10] was “Active”.
`N=C(N)NCCC[C@H](NC(=O)[C@H](CCCCN)NC(=O)[C@@H]1CCCN1C(=O)CNCCN(CC[C@H](N)C(=O)O)C[C@H]1O[C@@H](n2cnc3c(N)ncnc32)[C@H](O)[C@@H]1O)C(N)=O` was tested, and the IC50 ([1]; read-out: IC50) was 320 nM.
`NCCCCN(CC[C@H](N)C(=O)O)C[C@H]1O[C@@H](n2cnc3c(N)ncnc32)[C@H](O)[C@@H]1O` showed an IC50 ([1]; read-out: IC50) greater than 10000 nM.
In the case of `CC[C@H](C)[C@H](NC(=O)[C@H](CCCNC(=N)N)NC(=O)[C@H](CCCCN)NC(=O)[C@@H]1CCCN1C(=O)CNCCCCN(CC[C@H](N)C(=O)O)C[C@H]1O[C@@H](n2cnc3c(N)ncnc32)[C@H](O)[C@@H]1O)C(=O)N[C@@H](C)C(N)=O`, the Ki [2] is reported as 0.49 nM, the Kd [3] is reported as 2.47 nM and the Ki [4] is reported as 0.73 nM. The Ki [5] was 0.62 nM, the Kd [6] was 310 nM and the inhibition [11] was “inactive”. The inhibition [12] was less than 50%, the IC50 ([1]; read-out: IC50) was 82 nM and the inhibition [13] was “inactive”. The inhibition (Trypanosoma brucei) was less than 50%, the Kd [7] was “Not Active” and the inhibition [14] was “inactive”. For the same compound, the inhibition [15] was less than 50%, the Ki [8] was 0.13 nM and the inhibition [16] was less than 50%. The Ki [9] was 15 nM.
In the case of `Nc1ncnc2c1ncn2[C@@H]1O[C@H](CNCC[C@H](N)C(=O)O)[C@@H](O)[C@H]1O`, the IC50 [17] is reported as greater than 10000 nM.
